Publication PMC5851871 (Bioorganic & medicinal chemistry letters, 2018)

Key:
[1] = biological target: thrombin cleavage of human fibrinogen (Homo sapiens, UniProt P00734); test: PAGE densitometry of thrombin cleavage of fibrinogen; type: biochemical; conditions: for Maximal inhibition of fibrinogen cleavage (ΔY against fibrinogen): saturating inhibitor, 4.7 μM fibrinogen, 6 nM thrombin, pH 7.4, 25 °C
Outline: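 Thrombin (6 nM) cleaved human fibrinogen (4.7 μM) with test compound at 0 to 150 μM. Fibrinogen cleavage was monitored by polyacrylamide gel electrophoresis.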

[2] = tested on: recombinant thrombin mutants (exosite 2 Ala replacements); test: Inhibition of recombinant exosite 2 alanine mutant versus wild-type thrombins; type: biochemical; conditions: 11 single Ala mutants of exosite 2, Spectrozyme TH, pH 7.4, 25 °C
thrombin [3] = biological target: T1, thrombin (Homo sapiens, UniProt P00734); test: Michaelis-Menten kinetics of Spectrozyme TH hydrolysis; type: biochemical; conditions: Michaelis-Menten kinetic studies
Outline: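 Thrombin hydrolysis of Spectrozyme TH, a chromogenic substrate, was read spectrophotometrically at pH 7.4 and 25 °C. The substrate was varied at several test compound levels up to 40 μM. VMAX and KM were taken from Michaelis-Menten analysis to assign the inhibition mechanism.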

thrombin [4] = biological target: T1, thrombin; test: Thrombin inhibition, chromogenic substrate hydrolysis assay; type: biochemical; conditions: 20 mM Tris-HCl pH 7.4, 25 mM CaCl2, 100 mM NaCl, 0.1% PEG 8000, 25 °C, ± 1 S.E.
thrombin [5] = biological target: T1, thrombin; conditions: inhibition of human thrombin by peptides; cited from earlier work

Compound	Maximal inhibition of fibrinogen cleavage (ΔY against fibrinogen) [1]	Fibrinogen cleavage continuing at saturating inhibitor ([1]; saturating levels of inhibitor)	IC50 of mutant versus wild-type thrombin [2]	Mechanism of inhibition (thrombin [3])	ΔY (efficacy of inhibition) (thrombin [4])	IC50 (thrombin [5]) [µM]
CCOC(=O)c1c(C)oc2cc(OCCc3ccccc3)c(OCc3oc4cc(OC)c(OS(=O)(=O)[O-])cc4c3C(=O)OCC)cc12.[Na+] [2c]	about 70±8%	approximately 30%	virtually no difference in IC50 between wild-type and mutant thrombin except for Arg233Ala and Lys235Ala proteins	noncompetitive inhibitor		
CCOC(=O)c1c(C)oc2cc(OCC3CCCCC3)c(OCc3oc4cc(OCC5CCCCC5)c(OS(=O)(=O)[O-])cc4c3C(=O)OCC)cc12.[Na+] [2h]					~ 90%	
CCOC(=O)c1c(C)oc2cc(OCc3ccccc3)c(OCc3oc4cc(OCC5CCCCC5)c(OS(=O)(=O)[O-])cc4c3C(=O)OCC)cc12.[Na+] [2i]	greater than 90%		potency changed significantly for several mutants including Arg165Ala, Lys169Ala, Arg175Ala, Arg233Ala and Lys236Ala	mixed inhibition		
Fibrinogen peptide (410 – 427): allosteric peptide inhibitor of thrombin, literature value from ref 18						130
